According to article PMC6923801 (Journal of medicinal chemistry, 2019):
pEC50: −log10 of the molar value.

Assays:
Type in all cases: cell-based
human GPR68 = human GPR68 (Homo sapiens, UniProt Q15743); test: GloSensor cAMP assay, proton-mediated Gs-cAMP production at human GPR68; conditions: for Δ: difference of Log(αβ/KB) from that of 1; for Log (α): affinity cooperativity; for Log (α) / Log (β): human GPR68, HEK293T, Gs-cAMP; for Log (α) / −Log (KB) / Log (αβ/KB) / Log (β): mean ± SEM; for −Log (KB): allosteric binding affinity from functional assay; for Log (αβ/KB): allosteric index; for Log (β): efficacy cooperativity
Sequence of human GPR68 (Q15743 whole entry): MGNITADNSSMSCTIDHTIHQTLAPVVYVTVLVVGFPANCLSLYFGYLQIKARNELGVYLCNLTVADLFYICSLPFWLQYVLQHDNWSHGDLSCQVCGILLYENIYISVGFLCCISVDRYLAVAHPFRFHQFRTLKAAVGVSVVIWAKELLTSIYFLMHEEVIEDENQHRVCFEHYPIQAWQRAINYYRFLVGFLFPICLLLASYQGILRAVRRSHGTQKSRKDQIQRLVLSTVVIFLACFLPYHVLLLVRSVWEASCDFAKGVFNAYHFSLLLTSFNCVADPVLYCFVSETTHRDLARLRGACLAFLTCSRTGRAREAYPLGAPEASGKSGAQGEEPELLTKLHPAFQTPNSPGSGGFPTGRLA
Summary of the method: (§1)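 HEK293T cells were transiently transfected with receptor and GloSensor cAMP plasmids, overnight (16–20 h). Cells were plated on poly-L-Lys in DMEM + 1% dFBS for 6–24 h, then loaded with 3.5 mM luciferin (HBSS, 20 mM TAPS, pH 8.40) for 1 h at 37 °C. Drug was applied in Ca/Mg-free HBSS pH buffers (MES 5.60–6.70, HEPES 6.80–8.20, TAPS 8.30–8.60) with 10 μM Ro 20-1724. Luminescence was read at 20–30 min.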

mouse GPR68 = mouse GPR68 (Mus musculus, UniProt Q8BFQ3); test: GloSensor cAMP assay at mouse GPR68
Sequence of mouse GPR68 (Q8BFQ3 whole entry): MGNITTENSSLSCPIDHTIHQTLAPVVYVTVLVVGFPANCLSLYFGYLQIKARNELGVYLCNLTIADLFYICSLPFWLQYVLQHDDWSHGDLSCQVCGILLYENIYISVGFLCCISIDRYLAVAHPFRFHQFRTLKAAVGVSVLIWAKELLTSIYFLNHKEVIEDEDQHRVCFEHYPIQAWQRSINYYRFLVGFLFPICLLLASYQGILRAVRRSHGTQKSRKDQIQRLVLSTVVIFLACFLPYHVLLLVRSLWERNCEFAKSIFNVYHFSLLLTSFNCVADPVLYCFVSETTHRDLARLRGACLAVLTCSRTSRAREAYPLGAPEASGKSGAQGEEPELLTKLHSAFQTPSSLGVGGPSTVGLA
Summary of the method: as §1

A2A receptors = A2A receptors (Homo sapiens, UniProt P29274); test: Functional assay at A2A receptors
Sequence of A2A receptors (P29274 whole entry): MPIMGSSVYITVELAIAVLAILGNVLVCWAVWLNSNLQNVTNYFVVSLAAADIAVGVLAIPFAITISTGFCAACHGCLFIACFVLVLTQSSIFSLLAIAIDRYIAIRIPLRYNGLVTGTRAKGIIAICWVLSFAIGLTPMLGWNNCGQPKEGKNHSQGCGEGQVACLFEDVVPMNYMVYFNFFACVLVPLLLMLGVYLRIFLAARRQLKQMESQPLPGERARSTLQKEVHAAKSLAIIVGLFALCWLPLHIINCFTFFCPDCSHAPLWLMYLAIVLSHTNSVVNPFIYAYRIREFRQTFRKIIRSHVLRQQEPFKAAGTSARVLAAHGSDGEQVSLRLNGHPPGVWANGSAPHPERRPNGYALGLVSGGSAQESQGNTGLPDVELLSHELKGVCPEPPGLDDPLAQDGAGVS

GPR65 = GPR65 (Homo sapiens, UniProt Q8IYL9); test: GloSensor cAMP assay at GPR65; conditions: proton concentration-response with increasing modulator
Sequence of GPR65 (Q8IYL9 whole entry): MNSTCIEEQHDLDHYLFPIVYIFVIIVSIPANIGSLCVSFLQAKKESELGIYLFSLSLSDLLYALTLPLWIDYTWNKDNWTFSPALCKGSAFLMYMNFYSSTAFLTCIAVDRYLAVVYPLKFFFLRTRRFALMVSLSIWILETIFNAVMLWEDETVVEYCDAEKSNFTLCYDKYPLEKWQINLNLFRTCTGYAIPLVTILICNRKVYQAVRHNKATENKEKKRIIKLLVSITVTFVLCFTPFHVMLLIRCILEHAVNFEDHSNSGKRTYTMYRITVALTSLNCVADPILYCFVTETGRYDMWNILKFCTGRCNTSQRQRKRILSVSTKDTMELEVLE
Summary of the method: as §1

GPR4 = GPR4 (Homo sapiens, UniProt P46093); test: GloSensor cAMP assay at GPR4; conditions: proton concentration-response with increasing modulator
Sequence of GPR4 (P46093 whole entry): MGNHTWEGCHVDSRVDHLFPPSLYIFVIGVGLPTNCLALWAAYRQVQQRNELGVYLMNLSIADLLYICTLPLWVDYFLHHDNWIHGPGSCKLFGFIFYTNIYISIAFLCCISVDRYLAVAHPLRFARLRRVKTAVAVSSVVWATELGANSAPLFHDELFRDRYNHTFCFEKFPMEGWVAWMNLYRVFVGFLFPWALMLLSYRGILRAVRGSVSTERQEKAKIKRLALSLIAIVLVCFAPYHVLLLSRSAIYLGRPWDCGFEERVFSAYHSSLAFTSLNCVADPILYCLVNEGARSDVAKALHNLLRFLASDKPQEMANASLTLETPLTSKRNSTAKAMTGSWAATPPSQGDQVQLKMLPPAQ
Summary of the method: as §1

[1] = test system: human GPCRome (318 GPCRs); test: PRESTO-Tango GPCRome off-target agonist screen; conditions: 1 μM
Summary of the method: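 HTLA cells were plated in DMEM + 2% dFBS overnight, then transfected overnight with receptor Tango constructs (15 ng/well) by in-plate PEI. Test compound was added without medium change and left overnight. Bright-Glo luminescence was read after 20 min at room temperature and expressed as fold of basal, using quadruplicate basal and sample wells. Controls were D2 with 100 nM quinpirole and untransfected cells.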

Row | Kb (human GPR68) | Δ (human GPR68; human GPR68) | Compound | further results
1 | 3.02 µM | 1.04 | Nc1nc(NCCCCc2ccccc2)nc(-c2ccccc2CO)n1 [Compound 63] | Kb (mouse GPR68): 12.3 µM
2 |  | Weak PAM | CC(=O)c1ccccc1-c1nc(N)nc(NCc2ccccc2)n1 [Compound 15, 1-(2-(4-Amino-6-(benzylamino)-1,3,5-triazin-2-yl)phenyl)ethan-1-one] | Log (α) (human GPR68): Weak PAM; −Log (KB) (human GPR68; human GPR68): Weak PAM; Log (αβ/KB) (human GPR68; human GPR68): Weak PAM; Log (β) (human GPR68): Weak PAM
3 | 457 µM | −0.70 | COc1ccc(CNc2nc(N)nc(-c3ccccc3CO)n2)cc1 [Compound 55] | 
4 | 60.3 µM |  | Nc1nc(NCc2ccccc2F)nc(-c2c(F)cccc2CO)n1 [Compound 67, (2-(4-Amino-6-((2-fluorobenzyl)amino)-1,3,5-triazin-2-yl)-3-fluorophenyl)methanol] | 
5 | 6.03 µM | 0.80 | Nc1nc(NCc2ccc(Cl)cc2)nc(-c2ccccc2CO)n1 [Compound 46, (2-(4-Amino-6-((4-chlorobenzyl)amino)-1,3,5-triazin-2-yl)-phenyl)methanol] | fold increased allosteric activity (log(αβ/KB)) compared to 1 (human GPR68; human GPR68): 6 fold; pEC50 (A2A receptors): 5.77; agonist activity at A2A receptors (A2A receptors): no agonist activity; PAM activity at GPR65 (GPR65): no effect or weak activity only at high concentrations; PAM activity at GPR4 (GPR4): no effect or weak activity only at high concentrations; off-target agonist activity at human GPCRome [1]: no agonist activity; Kb (mouse GPR68): 50.1 µM; Δ (mouse GPR68; difference of Log(αβ/KB) at mouse GPR68 from the corresponding values at human GPR68): −0.43
6 | 97.7 µM | −0.45 | Nc1nc(NCc2ccccc2)nc(-c2cccc(F)c2CO)n1 [Compound 22, (2-(4-Amino-6-(benzylamino)-1,3,5-triazin-2-yl)-6-fluorophenyl)-methanol] | 
7 | 30.2 µM | 0.24 | Nc1nc(NCc2cccc(F)c2)nc(-c2ccccc2CO)n1 [Compound 42, (2-(4-Amino-6-((3-fluorobenzyl)amino)-1,3,5-triazin-2-yl)-phenyl)methanol] | 
8 | 15.5 µM | 0.62 | Nc1nc(NCCCCc2ccc(Oc3ccccc3)cc2)nc(-c2ccccc2CO)n1 [Compound 66, (2-(4-Amino-6-((4-(4-phenoxyphenyl)butyl)amino)-1,3,5-triazin-2-yl)phenyl)methanol] | 
9 | 20 µM | 0.26 | Cc1ccccc1CNc1nc(N)nc(-c2ccccc2CO)n1 [Compound 50, (2-(4-Amino-6-((2-methylbenzyl)amino)-1,3,5-triazin-2-yl)-phenyl)methanol] | 
10 | 138 µM | −0.30 | NCc1ccccc1-c1nc(N)nc(NCc2ccccc2)n1 [Compound 18, 6-(2-(Aminomethyl)phenyl)-N^2-benzyl-1,3,5-triazine-2,4-diamine] | 
11 | 91.2 µM | 0.03 | Nc1nc(NCCCCc2ccccc2)nc(-c2c(F)cccc2CO)n1 [Compound 74, (2-(4-Amino-6-((4-phenylbutyl)amino)-1,3,5-triazin-2-yl)-3-fluorophenyl)methanol] | 
12 |  | Weak PAM | CC(O)c1ccccc1-c1nc(N)nc(NCc2ccccc2)n1 (stereo not drawn) [Compound 16, 1-(2-(4-Amino-6-(benzylamino)-1,3,5-triazin-2-yl)phenyl)ethan-1-ol] | Log (α) (human GPR68): Weak PAM; −Log (KB) (human GPR68; human GPR68): Weak PAM; Log (αβ/KB) (human GPR68; human GPR68): Weak PAM; Log (β) (human GPR68): Weak PAM
13 | 37.2 µM | 0.25 | Nc1nc(NCc2ccccc2)nc(-c2c(Cl)cccc2CO)n1 [Compound 28, (2-(4-Amino-6-(benzylamino)-1,3,5-triazin-2-yl)-3-chlorophenyl)methanol] | 
14 |  | Weak PAM | Nc1cc(-c2ccccc2CO)nc(NCc2ccccc2)n1 [Compound 10, (2-(6-Amino-2-(benzylamino)pyrimidin-4-yl)phenyl)methanol] | Log (α) (human GPR68): Weak PAM; −Log (KB) (human GPR68; human GPR68): Weak PAM; Log (αβ/KB) (human GPR68; human GPR68): Weak PAM; Log (β) (human GPR68): Weak PAM
15 | 36.3 µM | 0.11 | Cc1cccc(CNc2nc(N)nc(-c3c(F)cccc3CO)n2)c1 [Compound 69, (2-(4-Amino-6-((3-methylbenzyl)amino)-1,3,5-triazin-2-yl)-3-fluorophenyl)methanol] | 
16 | 8.51 µM | 0.63 | Nc1nc(NCc2ccccc2Cl)nc(-c2ccccc2CO)n1 [Compound 44, (2-(4-Amino-6-((2-chlorobenzyl)amino)-1,3,5-triazin-2-yl)-phenyl)methanol] | 

Row | Kb (human GPR68) | Δ (human GPR68; human GPR68) | Compound | further results
17 | 26.3 µM | 0.38 | Nc1nc(NCc2ccccc2)nc(-c2cc(F)ccc2CO)n1 [Compound 24, (2-(4-Amino-6-(benzylamino)-1,3,5-triazin-2-yl)-4-fluorophenyl)-methanol] | 
18 | 75.9 µM | −0.34 | COc1ccc(-c2nc(N)nc(NCc3ccccc3)n2)c(CO)c1 [Compound 30] | 
19 | 26.3 µM | 0.15 | Nc1nc(NCc2ccccc2)nc(-c2ccc(F)cc2CO)n1 [Compound 23, (2-(4-Amino-6-(benzylamino)-1,3,5-triazin-2-yl)-5-fluorophenyl)-methanol] | 
20 |  | Inactive | Nc1nc(NCc2ccccc2)nc(-c2cccc(CO)c2)n1 [Compound 20] | Log (α) (human GPR68): Inactive; −Log (KB) (human GPR68; human GPR68): Inactive; Log (αβ/KB) (human GPR68; human GPR68): Inactive; Log (β) (human GPR68): Inactive; PAM activity at GPR68 (human GPR68; inactive analogues): do not show PAM activity; PAM activity at GPR65 (GPR65): do not show PAM activity; PAM activity at GPR4 (GPR4): do not show PAM activity
21 | 9.33 µM | 0.79 | Nc1nc(NCc2ccc(C(F)(F)F)cc2)nc(-c2ccccc2CO)n1 [Compound 49, (2-(4-Amino-6-((4-(trifluoromethyl)benzyl)amino)-1,3,5-triazin-2-yl)phenyl)methanol] | 
22 | 7.76 µM | 0.76 | Nc1nc(NCc2cccc(C(F)(F)F)c2)nc(-c2ccccc2CO)n1 [Compound 48, (2-(4-Amino-6-((3-(trifluoromethyl)benzyl)amino)-1,3,5-triazin-2-yl)phenyl)methanol] | 
23 | 6.03 µM | 0.80 | Nc1nc(NCCCc2ccccc2)nc(-c2ccccc2CO)n1 [Compound 62] | 
24 | 8.91 µM | 0.65 | Nc1nc(NCc2ccccc2C(F)(F)F)nc(-c2ccccc2CO)n1 [Compound 47, (2-(4-Amino-6-((2-(trifluoromethyl)benzyl)amino)-1,3,5-triazin-2-yl)phenyl)methanol] | 
25 | 42.7 µM | 0.03 | CCOc1ccc(-c2nc(N)nc(NCc3ccccc3)n2)c(CO)c1 [Compound 37, (2-(4-Amino-6-(benzylamino)-1,3,5-triazin-2-yl)-5-ethoxyphenyl)methanol] | 
26 | 107 µM | 0.11 | Nc1nc(NCc2ccc(F)cc2)nc(-c2ccccc2CO)n1 [Compound 43, (2-(4-Amino-6-((4-fluorobenzyl)amino)-1,3,5-triazin-2-yl)-phenyl)methanol] | 
27 | 32.4 µM | 0.47 | Nc1nc(NCc2ccccc2)nc(-c2cc(Cl)ccc2CO)n1 [Compound 27, (2-(4-Amino-6-(benzylamino)-1,3,5-triazin-2-yl)-4-chlorophenyl)methanol] | 
28 | 120 µM | −0.27 | Nc1nc(Nc2ccccc2)nc(-c2ccccc2CO)n1 [Compound 60, (2-(4-Amino-6-(phenylamino)-1,3,5-triazin-2-yl)phenyl)-methanol] | 
29 | 41.7 µM | 0.29 | Cc1ccc(CNc2nc(N)nc(-c3ccccc3CO)n2)cc1 [Compound 52, (2-(4-Amino-6-((4-methylbenzyl)amino)-1,3,5-triazin-2-yl)-phenyl)methanol] | 
30 | 12.3 µM | 0.43 | CC(C)Oc1ccc(-c2nc(N)nc(NCc3ccccc3)n2)c(CO)c1 [Compound 38, (2-(4-Amino-6-(benzylamino)-1,3,5-triazin-2-yl)-5-isopropoxyphenyl)methanol] | 
31 | 102 µM | −0.54 | COc1ccc(CO)c(-c2nc(N)nc(NCc3ccccc3)n2)c1 [Compound 31, (2-(4-Amino-6-(benzylamino)-1,3,5-triazin-2-yl)-4-methoxyphenyl)methanol] | 
32 |  | Inactive | Nc1nc(NCc2ccccc2)nc(-c2ccccc2)n1 [Compound 13, N^2-Benzyl-6-phenyl-1,3,5-triazine-2,4-diamine] | Log (α) (human GPR68): Inactive; −Log (KB) (human GPR68; human GPR68): Inactive; Log (αβ/KB) (human GPR68; human GPR68): Inactive; Log (β) (human GPR68): Inactive
